We go through 5 molecules from paper PMC6319658 (Journal of natural products, 2018).

Molecules are shown by their SMILES.

Data set [1] concerns 60 human tumor cell lines. Put plainly: NCI-60 cell line screening assay. It counts as cell-based. The conditions noted are these: for growth suppression of cell lines that harbor the B-Raf V600E mutation: Colo205 colon, MALM-3M, SK-MEL-5, MDA-MB-435 melanoma cell lines; for pattern of cytotoxicity at the GI50 level: NCI-60 screen. An outline of the steps:
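Test compounds were submitted as DMSO solutions to the NCI-60 screen for cytotoxicity across 60 human tumor cell lines. The response patterns were analysed with bioinformatics tools on the public CellMiner site.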

The subject of the next data set is B-Raf. As to the kind of experiment: Raf kinase catalytic activity assay. The conditions noted are these: 10 μM compound; data not shown. It counts as biochemical.
For the next data set, the system named is C-Raf. As to the kind of experiment: Raf kinase catalytic activity assay. It counts as biochemical. The conditions noted are these: 10 μM compound; data not shown.
The subject of another data set is MEK. Put plainly: MEK1 kinase activity assay. It counts as biochemical. To be noted: 10 μM compound; data not shown.
A further data set concerns ERK. Put plainly: ERK kinase catalytic activity assay. The class given is biochemical. To be noted: data not shown.
The test system of data set [2] is Colo205 cells that harbor the V600E B-Raf mutation. As to the kind of experiment: Western blot analysis of ERK signaling cascade proteins in Colo205 cells. To be noted: for total protein levels of B-Raf, C-Raf, and MEK / ERK protein levels: 18 h treatment. It counts as cell-based, human. In general terms: A western blot detects proteins with antibodies after separation by electrophoresis.

The subject of the next data set is cells. The conditions noted are these: cited from earlier work.
For data set [3], the system named is SUMO conjugation enzymatic cascade. The class given is biochemical. The conditions noted are these: read-out: IC50, inhibition of SUMOylation of a substrate peptide; in vitro electrophoretic mobility shift assay. (In EMSA bound probe runs differently from free probe, usually more slowly.)

Take `CSC1=C(N)C(=O)c2[nH]cc(CO)c2C1=N` [Compound 1, macrophilone A]: in data set [1], the “growth suppression of cell lines that harbor the B-Raf V600E mutation” value was “most potent” and the “pattern of cytotoxicity at the GI50 level” value (shortened to “pattern of cytotoxicity”) is recorded as “selective cytotoxicity”. Also, the “inhibition of kinase catalytic activity of B-Raf” value (“inhibition … of B-Raf” for short) with B-Raf was “no reduction in kinase activity”. Moreover, in the data set with C-Raf, the “inhibition of kinase catalytic activity of C-Raf” value (“inhibition … of C-Raf” below) is “no reduction in kinase activity”. Besides, the “inhibition of kinase catalytic activity of MEK” value (shortened to “inhibition … of MEK”) with MEK was “no reduction in kinase activity”. Besides, the “inhibition of kinase catalytic activity of ERK” value (shortened to “inhibition … of ERK”) in the data set with ERK is recorded as “no reduction in kinase activity”. For the same molecule, in data set [2] (1 μM), the “total protein levels of B-Raf, C-Raf, and MEK” value (shortened to “total protein levels of B-Raf”) is recorded as “effective at reducing these proteins”. In data set [2] (10 μM), the ERK protein levels result was “no corresponding loss”; the “total protein levels of B-Raf” value is reported as “striking reductions”. Further, the “reactive oxygen species (ROS) in cells” value with cells is “increase in reactive oxygen species”.
In the case of `N=C1C2=C(NCCS2)C(=O)c2[nH]cc(CO)c21` [Compound 3, macrophilone C], in data set [1], the “growth suppression of cell lines that harbor the B-Raf V600E mutation” value is reported as “most potent” and the “pattern of cytotoxicity” value was “selective cytotoxicity”. Besides, in the data set on B-Raf, the “inhibition … of B-Raf” value was “no reduction in kinase activity”. For the same molecule, the “inhibition … of C-Raf” value in the data set on C-Raf was “no reduction in kinase activity”. Besides, the “inhibition … of MEK” value in the data set on MEK was “no reduction in kinase activity”. In addition, the “inhibition … of ERK” value in the data set with ERK is listed as “no reduction in kinase activity”. Besides, the “phosphorylation (activation) of MEK and ERK” value in data set [2] (1 μM) was “increased phosphorylation”. For the same molecule, in data set [2] (10 μM), the ERK protein levels result is “no corresponding loss”; the “total protein levels of B-Raf” value is reported as “striking reductions”.
In the case of `N=C1C2=C(NCC[S+]2[O-])C(=O)c2[nH]cc(CO)c21` (stereo not drawn) [Compound 4, macrophilone D], the “pattern of cytotoxicity” value in data set [1] was “selective cytotoxicity”. Besides, in the data set on B-Raf, the “inhibition … of B-Raf” value is given as “no reduction in kinase activity”. For the same molecule, the “inhibition … of C-Raf” value in the data set with C-Raf is “no reduction in kinase activity”. Further, the “inhibition … of MEK” value in the data set with MEK is given as “no reduction in kinase activity”. In addition, the “inhibition … of ERK” value in the data set on ERK was “no reduction in kinase activity”. Also, in data set [2] (1 μM), the “phosphorylation (activation) of MEK and ERK” value was “increased phosphorylation”. Besides, in data set [2] (10 μM), the ERK protein levels entry is “no corresponding loss”; the “total protein levels of B-Raf” value was “striking reductions”.
By IC50 is commonly meant the concentration that inhibits the measured activity by half. For the molecule `O=C1C2=C(SCCN2)C2=NCCc3c[nH]c1c32` [Compound 6, macrophilone F], the IC50 in data set [3] is > 100 µM.
Consider `CN(C)CCOc1ccc(-c2nc(-c3ccc4c(c3)CC/C4=N\O)c(-c3ccncc3)[nH]2)cc1` [SB-590885, reference compound], for which, in data set [2] (positive control), the “phosphorylation of MEK and subsequent activation of ERK” value is “blocked phosphorylation of MEK”; the “total protein concentrations in the pathway” value was “no significant impact”.
